High-throughput results as filed in PubChem.
A selection: hits, their analogues and other compounds. The true share with any hit is near 3.1%.
CSN deneddyl inh: inhibitors of human CSN-mediated cullin deneddylation. Purified CSN, SCF-Nedd8-OG deneddylation, fluorescence polarization. Q92905. inhibition, % at 12.5 µM. 0.38% of 360,000 active;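 active means pattern-corrected inhibition above about 35%, with an unprinted fluorescence ratio check between 0.5 and 1.5, limit read from the data, passing the limit was not always enough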;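 further: 0% = enzyme with substrate and 100% = substrate without enzyme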
Target sequence (Q92905 whole entry, looked up, one chain of several): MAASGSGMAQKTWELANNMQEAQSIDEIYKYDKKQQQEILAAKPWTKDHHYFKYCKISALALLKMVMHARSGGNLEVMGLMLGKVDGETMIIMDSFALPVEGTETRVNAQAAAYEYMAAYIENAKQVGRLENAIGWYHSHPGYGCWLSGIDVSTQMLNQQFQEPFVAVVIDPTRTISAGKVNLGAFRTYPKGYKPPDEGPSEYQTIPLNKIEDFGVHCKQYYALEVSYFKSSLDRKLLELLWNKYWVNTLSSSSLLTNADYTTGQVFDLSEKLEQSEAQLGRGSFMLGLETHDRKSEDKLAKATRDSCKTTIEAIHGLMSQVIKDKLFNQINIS
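Material: human Csn5 produced in HEK293T cells; Input: enzyme 0.24 nM; Reagent: SCFSkp2-Nedd8OG substrate at 10 nM final; Dosing: 12.5 µM compound; Incubation: 90 min reaction at room temperature; Detection: fluorescence polarization of the substrate; Evaluation: % inhibition of substrate cleavage by Csn5; Control set: substrate-only high control, full reaction low control.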
UHRF1 MBD2 ctr: blocks human UHRF1 binding to methylated DNA. Q96T88. UHRF1 binding to methylated oligo, TR-FRET. inhibition, % at 4.4 µM. 0.75% of 370,000 active; in the data active means inhibition above about 21%;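 further: UHRF1 SRA domain binding a hemimethylated CpG hairpin DNA probe; 0% = median of test compound wells and 100% = reference inhibitor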
LEDGF integ inh: blocks HIV-1 LEDGF/p75-dependent DNA integration; TR-FRET IN-LEDGF/p75 DNA integration, Eu/Cy5; inhibition, % at 3.7 µM; 0.64% of 370,000 active;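 active means inhibition above the screen-wide mean plus 3 SD, cut at about 13% in these data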;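 further: signal is the Cy5 over europium emission ratio at 671 and 618 nm; 0% = plate median of compound wells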
MBD2 DNA inh: MBD2-methylated oligo binding inhibition. Q9UBB5. TR-FRET, MBD2 binding to methylated oligonucleotide. inhibition, % at 4.4 µM. 0.31% of 370,000 active. AID 686964; in the data active means inhibition above about 13%
Target sequence (Q9UBB5 whole entry, looked up): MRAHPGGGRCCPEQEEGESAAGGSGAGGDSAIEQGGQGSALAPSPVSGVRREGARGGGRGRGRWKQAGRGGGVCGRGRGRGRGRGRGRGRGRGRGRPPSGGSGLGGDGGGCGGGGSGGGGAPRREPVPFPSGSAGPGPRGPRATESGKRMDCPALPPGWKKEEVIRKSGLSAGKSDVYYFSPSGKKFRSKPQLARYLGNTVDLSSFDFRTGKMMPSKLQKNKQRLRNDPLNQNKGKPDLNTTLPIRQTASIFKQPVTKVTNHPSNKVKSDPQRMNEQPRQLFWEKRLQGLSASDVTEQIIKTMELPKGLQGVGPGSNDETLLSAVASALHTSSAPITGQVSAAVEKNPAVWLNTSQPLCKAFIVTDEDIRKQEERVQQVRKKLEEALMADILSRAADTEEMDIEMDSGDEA
rCAG binder: molecules binding r(CAG) RNA repeats | AID 651821 | 1.3% of 370,000 active | inhibition, % at 3 µM | r(CAG) RNA repeat, TO-PRO-1 dye displacement fluorescence;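 active means inhibition above the plate cutoff, the mean of all test compounds on that plate plus 3 SD, cut at about 35% in these data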;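 further: 0% = DMSO alone and 100% = 100 µM mitoxantrone as full dye displacement; higher means more dye released from RNA so lower well fluorescence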
ATG4B inh: ATG4B (human) cysteine protease inhibition; Q9Y4P1; ATG4B cleavage of LC3-PLA2, NBD-HPC fluorescence, 1 h; 0.51% of 340,000 active; inhibition, % at 8.33 µM; AID 504462; in the data active means inhibition above about 40%
rCAG bind conf: r(CAG) RNA repeat binding, confirmation | inhibition, % at 3 µM | TO-PRO-1 dye displacement fluorescence | AID 652065 | 70% of 4,300 active | shares compounds with rCAG binder;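 active means inhibition above a per-plate cutoff, the mean inhibition of sample wells plus 3 SD, cut at about 35% in these data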;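 further: loss of TO-PRO-1 fluorescence as compound displaces dye from 1x1 AA loop RNA; 0% = DMSO only wells and 100% = 100 µM mitoxantrone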
dCAG dye counter: DNA CAG dye complex inhibition counter-screen; shares compounds with rCAG binder; d(CAG) DNA oligo TO-PRO-1 dye displacement, fluorescence; inhibition, % at 3 µM; 94% of 4,300 active;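 active means inhibition above its plate's cutoff, the mean test-well inhibition plus 3 SD, cut at about 4.8% in these data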;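 further: 0% = DNA dye mix with DMSO and 100% = 100 µM mitoxantrone; hits displace the dye from DNA and so lower well fluorescence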
An asterisk follows results filed as active.

What do the screens show for `C/C(=N\NC(=O)c1c[nH]c2ccccc12)c1ccccn1`?
CSN deneddyl inh: 0.2; UHRF1 MBD2 ctr: -4.2; LEDGF integ inh: 5.6; MBD2 DNA inh: -6.2; rCAG binder: 7.0; ATG4B inh: -6.8

Results for Cc1ccc([C@H]2C(C(=O)O)=CC[C@@H](c3cccs3)N2S(=O)(=O)c2ccc(C)cc2)cc1 ?
CSN deneddyl inh: -1.9; UHRF1 MBD2 ctr: -0.1; LEDGF integ inh: -1.5; MBD2 DNA inh: -1.4; rCAG binder: 61.2*; ATG4B inh: -0.3; rCAG bind conf: 47.7*; dCAG dye counter: 16.7*

How did COC(=O)C[C@@H]1CC[C@H]2[C@@H](COc3ccc(NC(=O)c4ccc(C(F)(F)F)cc4)cc3C(=O)N2C)O1 do in these assays?
UHRF1 MBD2 ctr: -0.9; LEDGF integ inh: 0.4; MBD2 DNA inh: -11.4; rCAG binder: 3.0

How did Cc1ccc(S(=O)(=O)Nc2nc(-c3ccccc3)cs2)cc1 do in these assays?
CSN deneddyl inh: 2.6; UHRF1 MBD2 ctr: -1.9; LEDGF integ inh: 0.3; MBD2 DNA inh: 4.4; rCAG binder: 39.5*; ATG4B inh: 1.8; rCAG bind conf: 25.7; dCAG dye counter: 6.1*

What do the screens show for `CC(C)(C)c1ccc(C(=O)NC(CC(=O)O)c2ccc(OC3CCCC3)cc2)cc1` (stereo unspecified)?
CSN deneddyl inh: 0.3; UHRF1 MBD2 ctr: 3.9; LEDGF integ inh: -2.7; MBD2 DNA inh: 0.2; rCAG binder: 39.4*; ATG4B inh: 8.7; rCAG bind conf: 42.8*; dCAG dye counter: 8.0*

What do the screens show for `CCOc1ccc(NC(=S)NNC(=S)Nc2cccc(C(F)(F)F)c2)cc1`?
CSN deneddyl inh: 1.0; UHRF1 MBD2 ctr: 0.1; LEDGF integ inh: -4.3; MBD2 DNA inh: 5.0; rCAG binder: 38.4*; ATG4B inh: -4.4; rCAG bind conf: 54.7*; dCAG dye counter: 21.6*

What do the screens show for `CC1CCCC(NC(=O)COC(=O)Cc2c[nH]c3ccccc23)C1C` (stereo unspecified)?
CSN deneddyl inh: -6.9; UHRF1 MBD2 ctr: 3.8; LEDGF integ inh: 0.7; MBD2 DNA inh: 2.0; rCAG binder: -5.3; ATG4B inh: -4.9

What do the screens show for `CCCCN1CC(C(=O)NCc2ccc(C)cc2)CC1=O` (stereo unspecified)?
CSN deneddyl inh: -4.7; UHRF1 MBD2 ctr: 1.6; LEDGF integ inh: -1.8; MBD2 DNA inh: 1.6; rCAG binder: 46.5*; ATG4B inh: 1.4; rCAG bind conf: 0.3; dCAG dye counter: -1.2

What do the screens show for `COc1ccc(Cn2c(C(F)(F)F)ccc(C(N)=O)c2=O)cc1`?
CSN deneddyl inh: 3.8; UHRF1 MBD2 ctr: 4.7; LEDGF integ inh: 11.3; MBD2 DNA inh: 1.1; rCAG binder: 0.1; ATG4B inh: 2.8

Results for CCCCOc1ccc(C(=O)N/C(=C/C=C/c2ccccc2)C(=O)O)cc1 ?
CSN deneddyl inh: -3.3; UHRF1 MBD2 ctr: 4.2; LEDGF integ inh: -3.0; MBD2 DNA inh: 10.4; rCAG binder: 55.5*; ATG4B inh: -4.5; rCAG bind conf: 54.5*; dCAG dye counter: 18.7*

Results for COC(=O)[C@]12C[C@H](CC(=O)N3CCSCC3)C(=O)N(Cc3ccco3)C1=C[C@H](C(C)(C)C)O[C@@H]2C ?
UHRF1 MBD2 ctr: 1.9; LEDGF integ inh: -4.9; MBD2 DNA inh: 1.7; rCAG binder: 0.7

Results for O=C(NNC(=S)Nc1cccc(C(F)(F)F)c1)c1ccc(Cl)cc1Cl ?
CSN deneddyl inh: 0.0; UHRF1 MBD2 ctr: -8.0; LEDGF integ inh: 3.5; MBD2 DNA inh: -6.2; rCAG binder: 62.4*; ATG4B inh: 17.6; rCAG bind conf: 59.0*; dCAG dye counter: 20.9*

How did COc1ccc(-c2csc(NS(=O)(=O)c3ccc([N+](=O)[O-])cc3)n2)cc1 do in these assays?
CSN deneddyl inh: -1.6; UHRF1 MBD2 ctr: 0.5; LEDGF integ inh: -1.0; MBD2 DNA inh: 1.8; rCAG binder: 69.9*; ATG4B inh: 15.5; rCAG bind conf: 57.2*; dCAG dye counter: 22.8*

How did Cc1nn(-c2ccc(F)cc2)c(Cl)c1/C=C(/CC(=O)O)c1nc2ccccc2s1 do in these assays?
CSN deneddyl inh: 2.6; UHRF1 MBD2 ctr: -1.7; LEDGF integ inh: -1.3; MBD2 DNA inh: -0.1; rCAG binder: 50.9*; ATG4B inh: -2.3; rCAG bind conf: 42.8*; dCAG dye counter: 12.8*

How did COc1ccc(Cc2nnc(NS(=O)(=O)c3ccc([N+](=O)[O-])cc3)s2)cc1 do in these assays?
CSN deneddyl inh: 2.4; UHRF1 MBD2 ctr: -0.1; LEDGF integ inh: -5.1; MBD2 DNA inh: -6.4; rCAG binder: 43.9*; ATG4B inh: -14.0; rCAG bind conf: 49.1*; dCAG dye counter: 17.0*

How did C[C@@H]1CN([C@@H](C)CO)C(=O)CCCn2cc(nn2)CO[C@H]1CN(C)C(=O)Nc1ccc2c(c1)OCCO2 do in these assays?
UHRF1 MBD2 ctr: 17.0; LEDGF integ inh: 3.1; MBD2 DNA inh: 3.7; rCAG binder: -0.3

Results for Clc1ccc(Nc2nc(-c3ccncc3)cs2)cc1 ?
CSN deneddyl inh: 5.6; UHRF1 MBD2 ctr: -0.4; LEDGF integ inh: -1.8; MBD2 DNA inh: -1.7; rCAG binder: 1.6; ATG4B inh: -3.8

How did COC(=O)[C@]12C[C@H](CC(=O)NCCc3ccccc3OC)C(=O)N(Cc3ccco3)C1=C[C@H](COCc1ccccc1)O[C@@H]2C do in these assays?
UHRF1 MBD2 ctr: 2.2; LEDGF integ inh: 2.8; MBD2 DNA inh: 6.1; rCAG binder: 6.7

Results for CCn1c2ccccc2c2cc(NC(=O)COC(=O)c3cc(S(N)(=O)=O)c(Cl)cc3Cl)ccc21 ?
CSN deneddyl inh: 1.8; UHRF1 MBD2 ctr: -0.9; LEDGF integ inh: 5.4; MBD2 DNA inh: -3.1; rCAG binder: 36.4*; ATG4B inh: -15.8; rCAG bind conf: 32.3; dCAG dye counter: 16.9*

Results for O=C(Nc1cccc(C(=O)O)c1)/C(=C/c1cccc([N+](=O)[O-])c1)NC(=O)c1cccc(Br)c1 ?
CSN deneddyl inh: -1.1; UHRF1 MBD2 ctr: -1.3; LEDGF integ inh: -2.0; MBD2 DNA inh: -0.9; rCAG binder: 46.8*; ATG4B inh: 3.2; rCAG bind conf: 21.8; dCAG dye counter: 4.8*

Results for COC(=O)CCCn1cc(CN2CC=CS2(=O)=O)nn1 ?
UHRF1 MBD2 ctr: 10.9; LEDGF integ inh: -3.2; MBD2 DNA inh: 10.6; rCAG binder: 2.9

What do the screens show for `Cc1ccc(S(=O)(=O)Nc2cccc3cccnc23)cc1`?
CSN deneddyl inh: 5.2; UHRF1 MBD2 ctr: -0.3; LEDGF integ inh: -27.2; MBD2 DNA inh: -1.3; rCAG binder: -3.3; ATG4B inh: -0.4

How did CC1=NN(c2ccccc2)C(=O)C1C=Nc1ccccc1O (stereo unspecified) do in these assays?
CSN deneddyl inh: -0.7; ATG4B inh: 22.0
